Consider 14 molecules from ChEMBL document CHEMBL3797174, “Iodine catalyzed simple and efficient synthesis of antiproliferative 2-pyridones” (Bioorg Med Chem Lett, 2016).

In one assay the test system is A549. In words: Cytotoxicity against human A549 cells assessed as inhibition of cell proliferation after 24 hrs by MTT assay. The note with it: A549, 24 h. Format: functional, cell-based. In outline:
(§1)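 MTT reduction by viable cells; formazan dissolved in DMSO, absorbance read at 570 nm. […] Values expressed as IC50 (µM).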
(Tetrazolium assays rely on reduction of a dye to a coloured formazan, in cell work by metabolically active cells.)

Another assay has as its system HepG2. In words: Cytotoxicity against human HepG2 cells assessed as inhibition of cell proliferation after 24 hrs by MTT assay. Particulars: HepG2, 24 h. The format is functional, cell-based. The method, boiled down:
as §1

The test system of assay [1] is MCF7. Nature of the assay: Cytotoxicity against human MCF7 cells assessed as inhibition of cell proliferation after 24 hrs by MTT assay. The format is functional, cell-based. Particulars: MCF7, 24 h.
Assay [2] is described as follows: Cytotoxicity against human SKOV3 cells assessed as inhibition of cell proliferation after 24 hrs by MTT assay. The format is functional, cell-based. The note with it: SK-OV-3, 24 h. The method, boiled down: as §1
Another assay relates to MRC5. Nature of the assay: Cytotoxicity against human MRC5 cells assessed as cell viability after 24 hrs by MTT assay. The format is cell-based. Particulars: MRC5, 24 h. The method, boiled down: as §1
Assay [3] relates to MCF7. Nature of the assay: Induction of apoptosis in human MCF7 cells assessed as increase in caspase 3 activation at 8 to 12 uM using AFC-conjugated […] as substrate after 24 to 48 hrs by fluorescence analysis relative to control. Format: functional.
In assay [4] the test system is MCF7. In words: Induction of apoptosis in human MCF7 cells assessed as increase in caspase 9 activation at 8 to 12 uM using AFC-conjugated […] as substrate after 24 to 48 hrs by fluorescence analysis relative to control. The format is functional.

As usually defined, the IC50 is the midpoint of a concentration-inhibition curve. As to `CCOC(=O)c1c(C)[nH]c(=O)c(C#N)c1-c1ccc([N+](=O)[O-])cc1`, the IC50 is > 100 µM in the assay with A549; 21.7 µM in the assay on HepG2; 82 µM in the assay with MCF7 [1]; > 100 µM in assay [2]; 2230 µM in the assay on MRC5.
Consider `CCOC(=O)c1c(C)[nH]c(=O)c(C#N)c1-c1ccco1`, for which the IC50 is > 100 µM in the assay with A549; 57.4 µM in the assay on HepG2; 17.5 µM with MCF7 [1]; 76 µM in assay [2]; 407 µM in the assay on MRC5.
The like results for `CCOC(=O)c1c(C)[nH]c(=O)c(C#N)c1-c1cccs1` were, in that order, 20.1 µM, 74 µM, 33.4 µM, 97.3 µM and 205 µM.
Regarding `CCOC(=O)c1c(C)[nH]c(=O)c(C#N)c1-c1ccc(C#N)cc1`, the IC50 is > 100 µM in the assay with A549; 20.2 µM in the assay with HepG2; 9.32 µM with MCF7 [1]; > 100 µM in assay [2]; 1220 µM in the assay with MRC5.
Regarding `CCOC(=O)c1c(C)[nH]c(=O)c(C#N)c1-c1cc(OC)c(OC)c(OC)c1`, the IC50 was 23.4 µM in the assay on A549; 20.9 µM in the assay with HepG2; 18.1 µM in the assay with MCF7 [1]; > 100 µM in assay [2]; 253 µM in the assay with MRC5.
Consider `CCOC(=O)c1c(C)[nH]c(=O)c(C#N)c1-c1ccc(C)cc1`, for which the IC50 in the assay with A549 is 15.8 µM; in the assay on HepG2, 11.9 µM; with MCF7 [1], 8 µM; in assay [2] it was > 100 µM; with MRC5, 438 µM. For the same molecule, the “fold change (FC)” value with MCF7 [3] and in the assay on MCF7 [4] was 2 each time.
Turning to `CCOC(=O)c1c(C)[nH]c(=O)c(C#N)c1-c1ccccc1`, the IC50 in the assay with A549 was > 100 µM; in the assay with HepG2 it was 38.5 µM; with MCF7 [1], 22 µM; in assay [2] it was > 100 µM; in the assay on MRC5, 220 µM.
On to `CCOC(=O)c1c(C)[nH]c(=O)c(C#N)c1-c1ccc(Br)cc1`, for which the IC50 was > 100 µM in the assay on A549; 65.5 µM with HepG2; 31.8 µM in the assay with MCF7 [1]; > 100 µM in assay [2]; 310 µM in the assay on MRC5.
Take `CCOC(=O)c1c(C)[nH]c(=O)c(C#N)c1-c1ccc(OC)cc1`: the IC50 in the assay with A549 is 25.1 µM; in the assay with HepG2, 51.5 µM; with MCF7 [1] it was 36.1 µM; in assay [2], > 100 µM; with MRC5, 192 µM.
The like results for `CCOC(=O)c1c(C)[nH]c(=O)c(C#N)c1-c1ccccc1Cl` were, in that order, 25 µM, 34.1 µM, 25.4 µM, > 100 µM and 229 µM.
The like results for `CCOC(=O)c1c(C)[nH]c(=O)c(C#N)c1-c1ccc(F)cc1` were, in that order, 15.4 µM, 18.6 µM, 22.9 µM, > 100 µM and 149 µM.
With `CCOC(=O)c1c(C)[nH]c(=O)c(C#N)c1-c1ccc2c(c1)OCO2`, the IC50 in the assay with A549 was 27.3 µM; in the assay on HepG2, > 100 µM; in the assay on MCF7 [1], 34 µM; in assay [2] it was > 100 µM; in the assay with MRC5, 192 µM.
As to `CCOC(=O)c1c(C)[nH]c(=O)c(C#N)c1-c1cccc2ccccc12`, the IC50 is 24 µM with A549; 32.3 µM in the assay with HepG2; 31.4 µM in the assay on MCF7 [1]; > 100 µM in assay [2]; 196 µM with MRC5.
Consider `COc1cccc2c1C(=O)c1c(O)c3c(c(O)c1C2=O)C[C@@](O)(C(=O)CO)C[C@@H]3O[C@H]1C[C@H](N)[C@H](O)[C@H](C)O1` [DOXORUBICIN], for which the IC50 in the assay with A549 is 0.23 µM; in the assay with HepG2, 3.39 µM; in assay [2] it was 25 µM; with MRC5, 89.7 µM.
